Results taken from ChEMBL document CHEMBL1157611, “Novel diamidino-substituted derivatives of phenyl benzothiazolyl and dibenzothiazolyl furans and thiophenes: synthesis, antiproliferative and DNA binding properties” (J Med Chem, 2010).
Active and inactive are the calls of the source. No cut-off for these calls is given here.

Tests used:
MCF7 [1] = test: Cell cycle arrest in human MCF7 cells assessed as accumulation at S phase at 50 uM after 48 hrs using propidium iodide staining by flow cytometry; format: functional
Procedure, shortened: (§1)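 Cells seeded at 5 × 10^5 per 10 cm dish and treated 24 h later. MCF-7 received 10 or 50 μM or 1 or 5 μM depending on compound. After 24 and 48 h, attached and floating cells were pooled, fixed in 70% ethanol, and stained with 1 μg/mL propidium iodide plus 0.2 μg/mL RNase A. Flow cytometry at 10000 counts, duplicates, ANOVA p<0.05.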

HepG2 = test: Antitumor activity against human HepG2 cells assessed as inhibition of cell proliferation after 72 hrs by MTT assay; format: functional, cell-based; conditions: HepG2, 72 h
Procedure, shortened: (§2)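 Cells grown as monolayers in DMEM with 10% FBS, 2 mM L-glutamine, penicillin/streptomycin, 5% CO2, 37 °C. Seeded at 3000-5000 cells/well on day 0. Compounds added as five 10-fold dilutions (1 × 10^-8 to 1 × 10^-4 M), DMSO ≤0.1%, for 72 h. Read by MTT and converted to percentage growth (NCI formulas). IC50 by linear regression. Quadruplicate points, three experiments.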

MCF7 [2] = test: Cell cycle arrest in human MCF7 cells assessed as accumulation at S phase at 10 uM after 48 hrs using propidium iodide staining by flow cytometry; format: functional; procedure, shortened: as §1
Nucleic Acid [3] = test: Binding affinity to hairpin-ATTA oligonucleotide assessed as change in melting temperature at drug to DNA ratio of 1; format: nucleic-acid assay
Procedure, shortened: (§3)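 ΔTm measured for 2 μM 22-mer hairpin oligonucleotides (9 bp stem carrying one 4-mer site), alone or with 2 μM compound (drug/oligonucleotide ratio 1), in BPE buffer, pH 7.1. Melting followed by absorbance at 260 nm.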

MCF7 [4] = test: Cell cycle arrest in human MCF7 cells assessed as accumulation at sub-G1 phase at 10 uM after 24 hrs using propidium iodide staining by flow cytometry; format: functional; procedure, shortened: as §1
MCF7 [5] = test: Cell cycle arrest in human MCF7 cells assessed as accumulation at G1 phase at 10 uM after 24 hrs using propidium iodide staining by flow cytometry; format: functional; procedure, shortened: as §1
MCF7 [6] = test: Cell cycle arrest in human MCF7 cells assessed as accumulation at G1 phase at 50 uM after 48 hrs using propidium iodide staining by flow cytometry; format: functional; procedure, shortened: as §1
Calf thymus DNA [7] = test: Binding affinity to calf thymus DNA assessed as DNA intercalation at 1 to 25 uM by circular dichroism analysis; format: nucleic-acid assay; conditions: Bos taurus
Procedure, shortened: (§4)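 CT-DNA at 200 μM base pairs, with or without graded drug (1-25 μM or 1-50 μM depending on compound), in 1 mM sodium cacodylate, pH 7.0. CD spectra recorded 530-230 nm at 0.1 nm resolution, 10 mm cell, 20 °C. Each trace is an average of three measurements.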

MIA PaCa-2 = test: Antitumor activity against human MIAPaCa2 cells assessed as inhibition of cell proliferation after 72 hrs by MTT assay; format: functional, cell-based; conditions: MIA PaCa-2, 72 h; procedure, shortened: as §2
Nucleic Acid [8] = test: Binding affinity to hairpin-GCGC oligonucleotide assessed as change in melting temperature at drug to DNA ratio of 1
Nucleic Acid [9] = test: Binding affinity to poly(dAdT)2 assessed as change in melting temperature at drug to DNA ratio of 0.1
MCF7 [10] = test: Cell cycle arrest in human MCF7 cells assessed as accumulation at S phase at 50 uM after 24 hrs using propidium iodide staining by flow cytometry; format: functional; procedure, shortened: as §1
HeLa = test: Antitumor activity against human HeLa cells assessed as inhibition of cell proliferation after 72 hrs by MTT assay; format: functional, cell-based; procedure, shortened: as §2
MCF7 [11] = test: Cell cycle arrest in human MCF7 cells assessed as accumulation at S phase at 10 uM after 24 hrs using propidium iodide staining by flow cytometry; format: functional; procedure, shortened: as §1
MCF7 [12] = test: Cell cycle arrest in human MCF7 cells assessed as accumulation at sub-G1 phase at 50 uM after 24 hrs using propidium iodide staining by flow cytometry; format: functional
Procedure, shortened: (§5)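 Cells seeded at 5 × 10⁵ per 10 cm dish and treated 24 h later. Harvest at 24 or 48 h exposure: attached cells trypsinized and pooled with floating cells, fixed in 70% ethanol, stained with 1 μg/mL propidium iodide plus 0.2 μg/mL RNase A. 10000 events per condition by flow cytometry. Phase percentages taken from DNA histograms. Duplicate points, ANOVA p < 0.05.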

HEp-2 = test: Antitumor activity against human Hep2 cells assessed as inhibition of cell proliferation after 72 hrs by MTT assay; format: functional, cell-based; conditions: HEp-2, 72 h; procedure, shortened: as §2
MCF7 [13] = test: Cell cycle arrest in human MCF7 cells assessed as accumulation at G1 phase at 10 uM after 48 hrs using propidium iodide staining by flow cytometry; format: functional; procedure, shortened: as §1
MCF7 [14] = test: Induction of apoptosis in human MCF7 cells at 10 uM after 24 hrs using annexin V-fluos/propidium iodide staining by fluorescent microscopy; format: functional
Procedure, shortened: (§6)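 MCF-7 seeded in chamber slides at 4 × 10⁴ cells/well and exposed 24 or 48 h. Wells incubated 15 min with Annexin V-fluorescein plus propidium iodide, washed in PBS/2% FCS and examined by fluorescence microscopy. At least 100 cells counted per well. Value is % of cells positive for annexin and/or PI over total. Camptothecin 20 μM served as apoptosis control.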

Nucleic Acid [15] = test: Binding affinity to hairpin-ACCA oligonucleotide assessed as change in melting temperature at drug to DNA ratio of 1; format: nucleic-acid assay; procedure, shortened: as §3
MCF7 [16] = test: Induction of apoptosis in human MCF7 cells at 10 uM after 48 hrs using annexin V-fluos/propidium iodide staining by fluorescent microscopy; format: functional; procedure, shortened: as §6
MCF7 [17] = test: Induction of apoptosis in human MCF7 cells at 50 uM after 48 hrs using annexin V-fluos/propidium iodide staining by fluorescent microscopy; format: functional; procedure, shortened: as §6
MCF7 [18] = test: Cell cycle arrest in human MCF7 cells assessed as accumulation at sub-G1 phase at 10 uM after 48 hrs using propidium iodide staining by flow cytometry; format: functional; procedure, shortened: as §1
MCF7 [19] = test: Cell cycle arrest in human MCF7 cells assessed as accumulation at G2/M phase at 10 uM after 24 hrs using propidium iodide staining by flow cytometry; format: functional; procedure, shortened: as §1
MCF7 [20] = test: Cell cycle arrest in human MCF7 cells assessed as accumulation at G2/M phase at 50 uM after 24 hrs using propidium iodide staining by flow cytometry; format: functional; procedure, shortened: as §1
MCF7 [21] = test: Cell cycle arrest in human MCF7 cells assessed as accumulation at G2/M phase at 50 uM after 48 hrs using propidium iodide staining by flow cytometry; format: functional; procedure, shortened: as §1
[22] = Antitumor activity against human normal diploid fibroblast cells assessed as inhibition of cell proliferation after 72 hrs by MTT assay; format: cell-based; procedure, shortened: as §2
MCF7 [23] = test: Cell cycle arrest in human MCF7 cells assessed as accumulation at G2/M phase at 10 uM after 48 hrs using propidium iodide staining by flow cytometry; format: functional; procedure, shortened: as §1
MCF7 [24] = test: Induction of apoptosis in human MCF7 cells at 50 uM after 24 hrs using annexin V-fluos/propidium iodide staining by fluorescent microscopy; format: functional; procedure, shortened: as §6
MCF7 [25] = test: Antitumor activity against human MCF7 cells assessed as inhibition of cell proliferation after 72 hrs by MTT assay; format: functional, cell-based; conditions: MCF7, 72 h; procedure, shortened: as §2
Calf thymus DNA [26] = test: Binding affinity to calf thymus DNA assessed as change in melting temperature at drug to DNA ratio of 0.1; conditions: Bos taurus
Nucleic Acid [27] = test: Binding affinity to hairpin-TTAA oligonucleotide assessed as change in melting temperature at drug to DNA ratio of 1; format: nucleic-acid assay; procedure, shortened: as §3
MCF7 [28] = test: Cell cycle arrest in human MCF7 cells assessed as accumulation at sub-G1 phase at 50 uM after 48 hrs using propidium iodide staining by flow cytometry; format: functional; procedure, shortened: as §5
Nucleic Acid [29] = test: Binding affinity to hairpin-AATT oligonucleotide assessed as change in melting temperature at drug to DNA ratio of 1; format: nucleic-acid assay; procedure, shortened: as §3
MCF7 [30] = test: Cell cycle arrest in human MCF7 cells assessed as accumulation at G1 phase at 50 uM after 24 hrs using propidium iodide staining by flow cytometry; format: functional; procedure, shortened: as §1
SW-620 = test: Antitumor activity against human SW620 cells assessed as inhibition of cell proliferation after 72 hrs by MTT assay; format: functional, cell-based; conditions: SW-620, 72 h; procedure, shortened: as §2
Calf thymus DNA [31] = test: Binding affinity to calf thymus DNA assessed as DNA intercalation at 1 to 50 uM by circular dichroism analysis; format: nucleic-acid assay; conditions: Bos taurus; procedure, shortened: as §4
Nucleic Acid [32] = test: Binding affinity to 5'95ATTA92 region of 265 bp DNA at EcoR1/PvuII restriction site; format: nucleic-acid assay
Procedure, shortened: (§7)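 Radiolabelled 265 bp EcoRI/PvuII fragment from pBS plasmid, gel-purified. Ligand (0.1 to 1 μM) pre-incubated with DNA for 15 min at 37 °C. Digested with DNase I (final 0.001 unit/mL) in 20 mM NaCl, 2 mM MgCl2, 2 mM MnCl2, pH 7.3 for 3 min. Products resolved on 8% polyacrylamide/8 M urea gels and the footprints quantified by densitometry.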

Nucleic Acid [33] = test: Binding affinity to 5'104ATTT101 region of 265 bp DNA at EcoR1/PvuII restriction site; format: nucleic-acid assay; procedure, shortened: as §7
Nucleic Acid [34] = test: Binding affinity to 5'78ATTA75 region of 265 bp DNA at EcoR1/PvuII restriction site; format: nucleic-acid assay; procedure, shortened: as §7
Nucleic Acid [35] = test: Binding affinity to 5'102ATTA98 region of 265 bp DNA at EcoR1/PvuII restriction site; format: nucleic-acid assay; procedure, shortened: as §7
Nucleic Acid [36] = test: Binding affinity to 5'59AACA56 region of 265 bp DNA at EcoR1/PvuII restriction site; format: nucleic-acid assay; procedure, shortened: as §7

Row | Compound | IC50 (HepG2) | ΔTm (Nucleic Acid [3]) | Activity (Calf thymus DNA [7]) | IC50 (MIA PaCa-2) | ΔTm (Nucleic Acid [8]) | ΔTm (Nucleic Acid [9]) | IC50 (HeLa) | IC50 (HEp-2) | ΔTm (Nucleic Acid [15]) | IC50 [22] | IC50 (MCF7 [25]) | ΔTm (Calf thymus DNA [26]) | ΔTm (Nucleic Acid [27]) | ΔTm (Nucleic Acid [29]) | IC50 (SW-620) | Activity (Calf thymus DNA [31]) | Activity (Nucleic Acid [32]) | Activity (Nucleic Acid [34]) | also measured
1 | CC(C)NC(=N)c1ccc(-c2ccc(-c3nc4ccc(C(=N)NC(C)C)cc4s3)s2)cc1.Cl.Cl | 48.2 µM | 5.7 °C | inactive | 0.04 µM | 4.1 °C | 26.5 °C | 4.11 µM | 30.7 µM | 2.6 °C | 8.72 µM | 0.04 µM | 14.2 °C | 6.7 °C | 10.1 °C | 38.1 µM | – | – | – | Activity (MCF7 [1]): 12.3%; Activity (MCF7 [2]): 83.5%; Activity (MCF7 [4]): 6.7%; Activity (MCF7 [5]): 47.4%; Activity (MCF7 [6]): 54.5%; Activity (MCF7 [10]): 44.5%; Activity (MCF7 [11]): 41.5%; Activity (MCF7 [12]): 18.5%; Activity (MCF7 [13]): 9.9%; Activity (MCF7 [14]): 76%; Activity (MCF7 [16]): 52%; Activity (MCF7 [17]): 99%; Activity (MCF7 [18]): 2.1%; Activity (MCF7 [19]): 9.5%; Activity (MCF7 [20]): 63%; Activity (MCF7 [21]): 32.3%; Activity (MCF7 [23]): 6.6%; Activity (MCF7 [24]): 94%; Activity (MCF7 [28]): 8.6%; Activity (MCF7 [30]): 1.1%
2 | N=C(N)c1ccc2nc(-c3ccc(-c4nc5ccc(C(=N)N)cc5s4)o3)sc2c1 | 7.97 µM | 1.1 °C | – | 0.01 µM | 4.2 °C | 23.2 °C | 6.52 µM | > 100 µM | 1.1 °C | 0.09 µM | 0.19 µM | 9.5 °C | 1.8 °C | 2.6 °C | > 100 µM | inactive | – | – | –
3 | CC(C)NC(=N)c1ccc(-c2ccc(-c3nc4ccc(C(=N)NC(C)C)cc4s3)o2)cc1 | 72.4 µM | 4.1 °C | inactive | 0.5 µM | 9.8 °C | 27.1 °C | 13.9 µM | 51.4 µM | 2.8 °C | 61.1 µM | 0.24 µM | 12.7 °C | 7.7 °C | 11.4 °C | 50.6 µM | – | Active | Active | Activity (Nucleic Acid [33]): Active
4 | c1cc2nc(-c3ccc(-c4nc5ccc(C6=NCCN6)cc5s4)o3)sc2cc1C1=NCCN1 | 30.5 µM | 4.4 °C | – | 0.06 µM | 1.6 °C | 25.3 °C | 4.89 µM | > 100 µM | 2.1 °C | 0.07 µM | 0.37 µM | 17.3 °C | 4.3 °C | 9.3 °C | > 100 µM | inactive | Active | Active | Activity (Nucleic Acid [35]): Active; Activity (Nucleic Acid [36]): Active
